The entries come from a sample that favours hits as a whole.
T cruzi growth-1 = blocks T. cruzi growth in NIH3T3 culture | T. cruzi beta-gal in NIH3T3, GalScreen luminescence, 90 h | inhibition, % at 8.34 µM | 77,000 tested, 5.9% active | AID 624255;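 active = mean inhibition above about 93%, with at least 55% of replicates each passing it, limit read from the data, passing the limit was not always enough; inconclusive = only one of those two conditions holds; inactive = neither condition holds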
IDH1 mut inh = IDH1 R132H (human) inhibition | IDH1 R132H reductase, diaphorase/resazurin fluorescence, 60 min | O75874 | 70,000 tested, 0.18% active | AID 624101 | inhibition, % at 10 µM; in the data active = inhibition above about 34%; inconclusive = no clear call, values can overlap the other calls; inactive = below about 11%
Target sequence (O75874 whole entry R132H): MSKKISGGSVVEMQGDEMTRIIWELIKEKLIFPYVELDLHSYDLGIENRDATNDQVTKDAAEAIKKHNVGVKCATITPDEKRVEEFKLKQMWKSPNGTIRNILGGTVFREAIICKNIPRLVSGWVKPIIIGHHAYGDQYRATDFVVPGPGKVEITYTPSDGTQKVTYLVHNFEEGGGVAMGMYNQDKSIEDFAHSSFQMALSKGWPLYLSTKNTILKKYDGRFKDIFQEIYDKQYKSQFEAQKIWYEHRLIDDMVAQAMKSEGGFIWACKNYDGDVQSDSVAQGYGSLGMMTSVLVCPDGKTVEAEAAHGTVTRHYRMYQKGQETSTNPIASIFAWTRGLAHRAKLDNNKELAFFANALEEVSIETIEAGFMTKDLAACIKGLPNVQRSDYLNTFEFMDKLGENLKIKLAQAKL
KDM4C inh = inhibitors of human demethylase GASC-1 KDM4C; inhibition, % at 12.5 µM; 96,000 tested, 0.15% active; GST-KDM4C 2-372, H3K9me3 peptide, LANCE TR-FRET;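 active = mean replicate inhibition above about 25%, with at least 55% of replicates also reaching it, limit read from the data, passing the limit was not always enough; inconclusive = only one of those two conditions met; inactive = neither condition met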
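Test system: N-terminal GST-fused human GASC-1 (KDM4C) fragment, residues 2-372; quantity: GASC-1 enzyme at 10 nM final in reaction; dosing: single dose; schedule: 30 min demethylation and 1 h detection at room temperature; signal: LANCE TR-FRET, excitation 340 nm, emissions 618 and 671 nm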
T cruzi growth-2 = inhibitors of T. cruzi proliferation | inhibition, % at 8.35 µM | 5,600 tested, 72% active | T. cruzi beta-gal in NIH3T3, GalScreen luminescence, 90 h | shares compounds with T cruzi growth-1;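 active = mean replicate inhibition above about 95% and at least 55% of replicates individually reaching it, limit read from the data; inconclusive = only one of the two criteria is met; inactive = neither criterion is met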
T cruzi growth-3 = Trypanosoma cruzi proliferation inhibition | shares compounds with T cruzi growth-1 | T. cruzi beta-gal in NIH3T3, GalScreen luminescence, 90 h | inhibition, % at 2.09 µM | 5,600 tested, 21% active;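 active = mean inhibition above about 95%, with at least 55% of replicates also reaching it, limit read from the data; inconclusive = meets just one of the two conditions; inactive = meets neither condition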
NIH3T3 tox = cytotoxicity in mouse NIH/3T3 fibroblasts; shares compounds with T cruzi growth-1; NIH/3T3 viability, CellTiter-Glo ATP luminescence, 90 h; cytotoxicity (signal decrease), % at 8.35 µM; 5,600 tested, 14% active; AID 651742;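 active = mean signal decrease across replicates above about 35% based on untreated-well scatter, with enough replicates individually passing, limit read from the data; inconclusive = no rule stated though some were filed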
NIH3T3 tox 2 = cytotoxicity in mouse NIH/3T3 fibroblasts. shares compounds with T cruzi growth-1. AID 651744. 5,600 tested, 56% active. NIH/3T3 viability, CellTiter-Glo ATP luminescence, 90 h. inhibition, % at 24.9 µM;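 active = mean loss of cell viability signal at or above a set limit, and enough replicates individually reaching it; inconclusive = meets only the mean limit or only the replicate share; inactive = meets neither condition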
Hits are given with their value; ! = repeats disagree.

What do the screens show for `COc1ccc(C(=O)Cn2c3ccccc3n3nc(-c4cccs4)nc23)cc1OC`?
IDH1 mut inh: inactive

Results for O=C(CSc1nnc(-c2ccc(Cl)cc2)n1-c1ccc(F)cc1)Nc1ccccc1Cl ?
IDH1 mut inh: inactive

How did CC(=O)c1cccc(NC(=O)C(C)NS(=O)(=O)c2ccc(Cl)cc2)c1 (stereo unspecified) do in these assays?
IDH1 mut inh: inactive

Results for O=C(C[C@@H]1CC[C@H]2[C@@H](COC[C@@H](O)CN2C(=O)Nc2cc(Cl)cc(Cl)c2)O1)NCC1CCCCC1 ?
T cruzi growth-1: inactive; KDM4C inh: inactive

How did COc1ccc(CN(C)C[C@H]2OCCCC[C@H](C)Oc3ccc(NC(=O)Nc4ccc5c(c4)OCO5)cc3C(=O)N([C@H](C)CO)C[C@H]2C)cc1 do in these assays?
T cruzi growth-1: 105; KDM4C inh: inactive; T cruzi growth-2: inconclusive; T cruzi growth-3: inconclusive; NIH3T3 tox: inactive; NIH3T3 tox 2: 78

How did N#Cc1c(NC(=O)C2CC(c3ccccc3O)=NO2)sc2c1CCCC2 (stereo unspecified) do in these assays?
IDH1 mut inh: inactive

Results for O=C(NCc1ccc(F)cc1)[C@H]1[C@H](CO)[C@H]2Cn3c(cccc3=O)[C@H]2N1CCC(F)(F)F ?
T cruzi growth-1: inactive; KDM4C inh: inactive

Results for Cc1cc(Br)c2c(c1)C(O)(CC(=O)c1ccco1)C(=O)N2C (stereo unspecified) ?
IDH1 mut inh: inactive

What do the screens show for `COc1ccc(S(=O)(=O)N(C)C[C@H]2Oc3cc(-c4ccccc4OC)ccc3S(=O)(=O)N([C@H](C)CO)C[C@H]2C)cc1`?
T cruzi growth-1: 122.9; IDH1 mut inh: inactive; KDM4C inh: inactive; T cruzi growth-2: 98.5; T cruzi growth-3: inactive; NIH3T3 tox: inactive; NIH3T3 tox 2: 36.6

Results for COc1ccc(C)cc1N(CC(=O)Nc1ccc(I)cc1)S(C)(=O)=O ?
IDH1 mut inh: inactive

Results for COc1ccc(S(=O)(=O)N(C)C[C@H]2OCCCC[C@@H](C)Oc3ccc(N(C)C)cc3C(=O)N([C@H](C)CO)C[C@H]2C)cc1 ?
T cruzi growth-1: 117; IDH1 mut inh: inactive; KDM4C inh: inactive; T cruzi growth-2: inactive; T cruzi growth-3: inactive; NIH3T3 tox: inactive; NIH3T3 tox 2: inactive

What do the screens show for `C[C@@H]1CN([C@H](C)CO)C(=O)c2cc(NC(=O)Nc3ccc4c(c3)OCO4)ccc2O[C@@H](C)CCCCO[C@@H]1CN(C)S(=O)(=O)c1cccs1`?
T cruzi growth-1: inactive; IDH1 mut inh: inactive; KDM4C inh: inactive

Results for CC(=O)OC1/C=C(/C(=O)O)CC/C=C(/C)C(=O)/C=C\C1(C)C (stereo unspecified) ?
IDH1 mut inh: inactive

What do the screens show for `Cc1ccnc(NC(c2cccc(F)c2)c2ccc3ccc(C)nc3c2O)c1` (stereo unspecified)?
IDH1 mut inh: inactive

What do the screens show for `CC(C)NC(=O)N1[C@@H](C#N)[C@H](c2ccc(C#CC3CC3)cc2)[C@@H]1CO`?
T cruzi growth-1: 104.4; KDM4C inh: inactive; T cruzi growth-2: 105.1; T cruzi growth-3: inconclusive; NIH3T3 tox: inactive; NIH3T3 tox 2: 57.5

How did CN(C)c1ccc2c(c1)[C@@H]1C[C@@H](CC(=O)N3CCCCC3)O[C@H](CO)[C@@H]1O2 do in these assays?
KDM4C inh: inactive

What do the screens show for `COc1ccc(-c2nn(CCC(=O)O)c3nc(C)cc(C)c23)c(OC)c1`?
IDH1 mut inh: inactive

How did COc1cc(OC)c(NC(=O)Cc2ccccc2[N+](=O)[O-])cc1Cl do in these assays?
IDH1 mut inh: inactive

Results for C[C@H](CO)N1C[C@H](C)[C@H](CN(C)C(=O)c2ccc(F)cc2)Oc2cc(-c3cccc(C#N)c3)ccc2S1(=O)=O ?
T cruzi growth-1: 104; IDH1 mut inh: inactive; KDM4C inh: inactive; T cruzi growth-2: inactive; T cruzi growth-3: inactive; NIH3T3 tox: inactive; NIH3T3 tox 2: 64

What do the screens show for `C[C@@H]1CN([C@@H](C)CO)C(=O)c2cc(C#Cc3ccccc3F)cnc2O[C@H]1CN(C)S(=O)(=O)c1ccccc1`?
T cruzi growth-1: 120.5; IDH1 mut inh: inactive; KDM4C inh: inactive; T cruzi growth-2: 109.6; T cruzi growth-3: inactive; NIH3T3 tox: inactive; NIH3T3 tox 2: 25.1

Results for Cc1ccc(S(=O)(=O)Nc2ccc3c(c2)C(=O)N([C@@H](C)CO)C[C@@H](C)[C@@H](CN(C)C(=O)Cc2ccccc2)OCCCC[C@H](C)O3)cc1 ?
T cruzi growth-1: inactive; IDH1 mut inh: inactive; KDM4C inh: inactive

Results for O=C(C[C@H]1CC[C@H]2[C@@H](COC[C@@H](O)CN2Cc2ccc3c(c2)OCO3)O1)Nc1ccccc1 ?
T cruzi growth-1: inactive; KDM4C inh: inactive

What do the screens show for `C[C@@H]1CN([C@H](C)CO)C(=O)CCCn2nncc2CO[C@@H]1CN(C)Cc1ccc2cccnc2c1`?
T cruzi growth-1: inactive; KDM4C inh: inactive

Results for COc1ccc(S(=O)(=O)N(C)C[C@H]2OCCCC[C@@H](C)Oc3ccc(NS(=O)(=O)c4cn(C)cn4)cc3C(=O)N([C@@H](C)CO)C[C@H]2C)cc1 ?
T cruzi growth-1: 103; KDM4C inh: inactive; T cruzi growth-2: 107; T cruzi growth-3: inactive; NIH3T3 tox: inactive; NIH3T3 tox 2: inactive

Results for Cc1cccc(-c2ccc([C@@H]3[C@H]4CN(C(=O)c5cccnc5)CCCCN4[C@H]3CO)cc2)c1 ?
T cruzi growth-1: 104; KDM4C inh: inactive; T cruzi growth-2: inactive; T cruzi growth-3: inactive; NIH3T3 tox: inactive; NIH3T3 tox 2: 42

How did C[C@@H]1CCCCO[C@@H](CN(C)Cc2ccc3c(c2)OCO3)[C@H](C)CN([C@@H](C)CO)C(=O)c2cc(NC(=O)Nc3ccc(C(F)(F)F)cc3)ccc2O1 do in these assays?
T cruzi growth-1: inconclusive; KDM4C inh: inactive; T cruzi growth-2: 99; T cruzi growth-3: 111; NIH3T3 tox: inactive; NIH3T3 tox 2: 53

How did COc1ccc2c3c(n(C)c2c1)[C@H](CO)N(C(=O)C1CC1)CC31CN(C(=O)C2CCOCC2)C1 do in these assays?
KDM4C inh: inactive

How did Cc1cc(C)c(NC(=O)CSc2nc3ccc(NC(=O)c4ccccc4Cl)cc3s2)c(C)c1 do in these assays?
IDH1 mut inh: inactive

How did CCCNC(=O)N(C)C[C@@H]1Oc2cc(-c3ccncc3)ccc2S(=O)(=O)N([C@@H](C)CO)C[C@@H]1C do in these assays?
T cruzi growth-1: inactive; IDH1 mut inh: inactive; KDM4C inh: inactive

Results for Cc1nnc(SCC(=O)N2N=CCC2c2ccccc2)s1 (stereo unspecified) ?
IDH1 mut inh: inactive

What do the screens show for `Cn1cnc(S(=O)(=O)N2CCCCN3[C@@H](CO)[C@@H](c4ccc(-c5ccc(F)cc5)cc4)[C@@H]3C2)c1`?
T cruzi growth-1: inactive; KDM4C inh: inactive

What do the screens show for `C/C=C/c1ccc2c(c1)O[C@H](CN(C)Cc1cccnc1)[C@H](C)CN([C@H](C)CO)S2(=O)=O`?
T cruzi growth-1: inactive; IDH1 mut inh: inactive; KDM4C inh: inactive

Results for C[C@@H]1CN([C@@H](C)CO)S(=O)(=O)c2ccc(C#Cc3ccccc3)cc2O[C@H]1CN(C)C(=O)Nc1ccccc1 ?
T cruzi growth-1: 123; IDH1 mut inh: inactive; KDM4C inh: inactive; T cruzi growth-2: 98; T cruzi growth-3: 108; NIH3T3 tox: 40; NIH3T3 tox 2: 36

Source: PubChem BioAssay
